SIAE inh – human SIAE inhibitors, primary screen, biochemical, fluorescence polarization, FP-Rh probe, 1536-well HTS; Sialate O-acetylesterase (Homo sapiens), Q9HAT2; SIAE FP-Rh probe binding; inhibition, % at 9.66 µM; 370,000 compounds, 0.69% hits; AID 1053197, 2014;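 active = inhibition above a cutoff: mean of compounds within the control limits plus 3 SD of those, cut at about 17% in these data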
Apaf1 inhib – inhibitors of human Apaf-1 apoptosome, primary screen, biochemical, DEVD-Rh110 fluorescence, uHTS | Apoptotic protease-activating factor 1 (Homo sapiens), O14727 | inhibition, % at 20 µM | reconstituted apoptosome caspase-3 activity | 330,000 compounds, 0.71% hits | AID 489030, 2010; active = inhibition of at least 40% at 20 µM
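System: Apoptosome proteins | Medium: Hepes pH 7.5 with detergent and BSA | Also added: Cytochrome c trigger plus (Z-DEVD)2-Rh110 caspase-3 substrate | Incubation: 30 min compound preincubation, 50 min activation, room temperature | Detection: Rhodamine 110 fluorescence at Ex 480/Em 540 nm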
TCR CD3 inh – inhibitors of human TCR-CD3 interaction, primary screen, biochemical, fluorescence, TAMRA-labeled TCR probe; inhibition, % at 9.4 µM; 360,000 compounds, 0.37% hits; in the data active = inhibition above about 19%;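 note: recombinant mutant TCR 2C K166C tagged with TAMRA read by polarization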
PAD4 inh – human PAD4 inhibitors, primary screen, biochemical, fluorescence polarization, 1536-well format; recombinant PAD4, RCA probe fluorescence polarization; Protein-arginine deiminase type-4 (Homo sapiens), Q9UM07; 330,000 compounds, 0.41% hits; inhibition, % at 6.36 µM;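 active = percent inhibition above a cutoff equal to the mean of all tested compounds plus 3 SD, cut at about 15% in these data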
GSTO1 inh – inhibitors of recombinant GSTO1, primary screen, counter-screen for RBBP9 inhibitor project, biochemical, fluorescence polarization; inhibition, % at 5.96 µM; 300,000 compounds, 1.1% hits; activity-based probe fluorescence polarization;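 active = inhibition above the campaign mean inhibition plus 3 SD, cut at about 35% in these data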
TDP2 inh – human TDP2 enzyme inhibitors, primary screen, biochemical, epi absorbance, recombinant enzyme; Tyrosyl-DNA phosphodiesterase 2 (Homo sapiens), O95551; T5PNP hydrolysis, p-nitrophenol absorbance 415 nm; inhibition, % at 12.8 µM; 370,000 compounds, 0.34% hits; AID 720702, 2013;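 active = inhibition above the mean of all tested compounds plus 3 SD, set per campaign, cut at about 25% in these data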
Target sequence (O95551 whole entry, looked up): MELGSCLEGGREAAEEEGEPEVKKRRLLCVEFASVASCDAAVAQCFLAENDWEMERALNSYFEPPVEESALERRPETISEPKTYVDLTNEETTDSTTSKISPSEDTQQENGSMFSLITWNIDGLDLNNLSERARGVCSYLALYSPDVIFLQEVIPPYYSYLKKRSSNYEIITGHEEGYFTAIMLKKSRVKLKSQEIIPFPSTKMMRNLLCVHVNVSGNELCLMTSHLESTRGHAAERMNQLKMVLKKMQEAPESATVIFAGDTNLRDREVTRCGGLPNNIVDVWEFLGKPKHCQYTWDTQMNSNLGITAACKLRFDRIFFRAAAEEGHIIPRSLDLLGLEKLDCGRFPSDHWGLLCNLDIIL
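Assay system: Recombinant human TDP2 | Quantity: 120 nM TDP2 per well | Incubation: 2 h at 37 °C | Signal: Epi absorbance | Evaluation: Percent inhibition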
PAD4 confirm – human PAD4 inhibitors, confirmation, biochemical, fluorescence polarization | 1,200 compounds, 28% hits | inhibition, % at 6.36 µM | AID 488796, 2010 | shares compounds with PAD4 inh | recombinant PAD4, RCA probe fluorescence polarization;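 active = mean inhibition across replicates above the hit cutoff set by the earlier primary screen, cut at about 15% in these data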;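 note: inhibitors block active-site labeling by the probe so polarization falls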
Of the large screens only hits and unclear results are named; the others gave an inactive call (follow-up assays come after a bar, where shown). Shown are actives, neighbours in structure and some others; about 2.4% of the full set was active somewhere.

O=C(CCCN1C(=O)/C(=C/c2cccs2)SC1=S)NNC(=O)c1ccncc1	none
O=C(CSc1nnc(Cc2cccs2)n1CCc1ccccc1)N1CCCc2ccccc21	none
CCOC(=O)N1CCN(CC(=O)c2ccc3c(c2)CCN3C(C)=O)CC1	none
COc1cc2oc(=O)ccc2cc1[C@H](O)[C@@H](O)C(C)(C)O	PAD4 inh 45 (no result: GSTO1 inh) | PAD4 confirm inactive
C[N+](C)(CCOc1ccccc1)Cc1ccccc1	none (no result: Apaf1 inhib, PAD4 inh, GSTO1 inh)
CCOC(=O)C1=CNS(=O)(=O)NC1c1ccc(OC(C)=O)cc1 (stereo not drawn)	none (no result: GSTO1 inh)
CC(=O)OCCNc1cc(SCc2ccco2)c2nonc2c1[N+](=O)[O-]	PAD4 inh 16 (no result: SIAE inh, Apaf1 inhib, TCR CD3 inh, TDP2 inh) | PAD4 confirm inactive
CC1=CC(C)(C)N2C(=O)C(=O)c3cc(OC(=O)c4ccco4)cc1c32	none
CCC(Sc1nc(C)cc(C)n1)C(=O)NC1=NN=C(c2ccc(C)cc2)CS1 (stereo not drawn)	PAD4 inh 66 | PAD4 confirm 55
C#CCOCCOCCOCCNc1nc(N2CCN(C(=O)[C@H](CCC(=O)O)n3cc(C(N)[C@H](C)CC)nn3)CC2)nc(N2CCN(C(=O)[C@H](Cc3cc4ccccc4[nH]3)n3cc(C(N)[C@H](C)CC)nn3)CC2)n1 (stereo partly drawn)	PAD4 inh 27 (no result: SIAE inh, TCR CD3 inh, TDP2 inh) | PAD4 confirm inactive
O=Cc1ccc(O)c(O)c1	none
Cc1c(C(=O)Oc2ccc(-c3cnc4ccccc4n3)cc2)cccc1[N+](=O)[O-]	PAD4 inh 62 | PAD4 confirm 57
CC(C)N=c1cc2n(-c3ccc(Cl)cc3)c3ccccc3nc-2cc1Nc1ccc(Cl)cc1	Apaf1 inhib 68, PAD4 inh 20 | PAD4 confirm 28
Cn1nnnc1SCC(=O)N1CCN(S(=O)(=O)c2ccc(Cl)cc2)CC1	PAD4 inh 17 | PAD4 confirm inactive
Cc1cccc(/N=C/c2c(C)[nH]n(-c3ccccc3)c2=O)n1	none
COc1ccc(Nc2nc(-c3cccs3)cs2)cc1	none
Cc1cc(C)nc(SCC(=O)NC2=NN=C(c3ccc(Br)cc3)CS2)n1	PAD4 inh 38 | PAD4 confirm 21
C[C@@H](CO)NC(=O)c1[nH]cnc1C(=O)Nc1ccc(CNC(=O)OC(C)(C)C)cc1	none (no result: Apaf1 inhib, PAD4 inh, GSTO1 inh)
CCC(=O)Oc1ccc(-c2cnc3ccccc3n2)cc1	PAD4 inh 20 | PAD4 confirm inactive
CC(=O)C1=C(c2ccccc2)N(C(C)=O)n2c(C)nnc2S1	PAD4 inh 68 | PAD4 confirm 59
COc1ccc(N2CCOCC2)c(NC(=O)c2ccc(Br)o2)c1	none
C=CCn1c(O)c(N=NC(=O)CNC(=O)/C=C/c2ccc(OC)cc2)c2ccccc21	none
COc1ccc(-c2sc3cc(OC)ccc3c2-c2ccc(OCCN3CCCCC3)cc2)cc1	none (no result: Apaf1 inhib, PAD4 inh, GSTO1 inh)
O=C(CSc1nccn1-c1cccc(Cl)c1)Nc1ccc2c(c1)OCCO2	none
O=C(Oc1ccc(-c2cnc3ccccc3n2)cc1)c1ccco1	PAD4 inh 36 | PAD4 confirm 35
CCN(c1cccc(C)c1)S(=O)(=O)c1ccc2c(c1)oc(=O)n2C	none
COc1cc(CNC(=O)c2cnccn2)cc(OC)c1	none (no result: Apaf1 inhib, PAD4 inh, GSTO1 inh)
COC(=O)CCCC1=CC2=CC(=O)C(C)(OC(=O)c3cccs3)C(=O)C2=CN1CCc1ccccn1 (stereo not drawn)	PAD4 inh 17 | PAD4 confirm inactive
S=C1NC(C23CC4CC(CC(C4)C2)C3)=CC(c2ccc3c(c2)OCO3)N1 (stereo not drawn)	none
